Measured values from ChEMBL document CHEMBL4406918, “Inhibitory Effects of Multivalent Polypeptides on the Proliferation and Metastasis of Breast Cancer Cells” (ACS Med Chem Lett, 2019).
Calls of active or inactive are those of the source. No cut-off for these calls is given here.

Columns and labels:
4T1 [1] = test: Antitumour activity against mouse 4T1 cells xenografted in BALB/c mouse assessed as […] at 10 mg/kg administered intratumorally and measured after 24 days by H and E staining based inverted optical microscopic method; format: functional, organism-based
Summary of the method: (§1)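 BALB/c mice bearing subcutaneous 4T1 tumours received 6 doses at 10 mg/kg body weight, matched for YSL monomer molar amount, with saline as control. Tumour sections were stained for H&E, CD31, Ki-67 and TUNEL. n = 5.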

4T1 [2] = test: Antitumour activity against mouse 4T1 cells xenografted in BALB/c mouse assessed as increase in damage of tumor tissue at 10 mg/kg administered intratumorally and measured after 24 days by H and E staining based inverted optical microscopic method; format: functional, organism-based
Summary of the method: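 Tumours from 4T1-bearing BALB/c mice given 6 doses of 10 mg/kg (saline control) were sectioned and stained with H&E, plus CD31, Ki-67 and TUNEL.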

4T1 [3] = test: Antitumour activity against mouse 4T1 cells xenografted in BALB/c mouse assessed as inhibition in tumor growth at 10 mg/kg administered intratumorally and measured every 3 days for 24 days; format: functional, organism-based
Summary of the method: (§2)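 BALB/c mice bearing subcutaneous 4T1 tumours received 6 doses of 10 mg/kg, with equal YSL-monomer molar amounts across compounds and saline as control. Tumour volume growth curves and body weights were tracked. Mean ± SD, n = 5.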

4T1 [4] = test: Antitumour activity against mouse 4T1 cells xenografted in BALB/c mouse assessed as increase in number of TUNEL positive cells at 10 mg/kg administered intratumorally and measured after 24 days by H and E staining based inverted optical microscopic method; format: functional, organism-based; summary of the method: as §1
4T1 [5] = test: Inhibition of cell migration in mouse 4T1 cells assessed as migration frequency at 0.2 mM incubated for 24 hrs by crystal violet staining based transwell assay relative to control; format: functional; set-up: scale not given: the % may be the effect or the level left
Summary of the method: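 4T1 cells, Transwell migration with 24 h exposure to 0.2 mM. Migration rate comes from counting cells on the bottom of the porous membrane. Mean ± SD, n = 3.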

4T1 [6] = test: Inhibition of metastasis in mouse 4T1 cells assessed as cell shrinkage at 0.2 mM incubated for 24 hrs by Hoechst 33342 staining based confocal laser scanning microscopic method; format: functional
Summary of the method: (§3)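 After 24 h treatment, 4T1 cells were stained with Alexa Fluor 488 phalloidin for F-actin and Hoechst 33342 for nuclei, then imaged by fluorescence microscopy to assess cytoskeleton and cell morphology.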

[7] = Toxicity in BALB/c mouse xenografted with mouse 4T1 cells assessed as induction of morphological lesions in spleen at 10 mg/kg administered intratumorally and measured after 24 days by H and E staining based inverted optical microscopic method; format: organism-based; conditions: in vivo, other, 576 h
[8] = Stability in fetal bovine serum assessed as parent compound remaining measured after 12 hrs by RP-HPLC analysis; format: ADME, cell-free, Bos taurus; conditions: cattle, read-out: Stability
Summary of the method: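 Peptides incubated in serum, and the fraction of intact YSL was measured over time up to 12 h, including a 4 h point.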

[9] = Toxicity in BALB/c mouse xenografted with mouse 4T1 cells assessed as induction of morphological lesions in kidney at 10 mg/kg administered intratumorally and measured after 24 days by H and E staining based inverted optical microscopic method; format: organism-based; conditions: in vivo, other, 576 h
4T1 [10] = test: Antitumour activity against mouse 4T1 cells xenografted in BALB/c mouse assessed as reduction in number of lung tumor metastatic nodules at 10 mg/kg administered intratumorally and measured after 24 days by H and E staining based inverted optical microscopic method; format: functional, organism-based
Summary of the method: (§4)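 After 6 doses of 10 mg/kg to 4T1 tumour-bearing BALB/c mice (saline control), lungs were photographed whole and examined histopathologically for the number and size of metastatic nodules.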

[11] = Toxicity in BALB/c mouse xenografted with mouse 4T1 cells assessed as induction of morphological lesions in liver at 10 mg/kg administered intratumorally and measured after 24 days by H and E staining based inverted optical microscopic method; format: organism-based; conditions: in vivo, other, 576 h
4T1 [12] = test: Induction of cell death in mouse 4T1 cells incubated for 24 hrs by PI staining based inverted microscopic method; format: functional
Summary of the method: (§5)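 Live–dead staining of 4T1 cells after 24 h exposure to 0.4 mM, read by PI staining. A 0.8 mM level was also examined.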

[13] = Toxicity in BALB/c mouse xenografted with mouse 4T1 cells assessed as change in serum creatinine level at 10 mg/kg administered intratumorally and measured after 24 days; format: organism-based; conditions: in vivo, other, 576 h
4T1 [14] = test: Antiproliferative activity against mouse 4T1 cells at 0.1 mM incubated for 24 hrs by MTT assay; format: functional, cell-based
4T1 [15] = test: Inhibition of metastasis in mouse 4T1 cells assessed as shortening in actin filaments at 0.2 mM incubated for 24 hrs by Hoechst 33342 staining based confocal laser scanning microscopic method; format: functional, cell-based; summary of the method: as §3
4T1 [16] = test: Antitumour activity against mouse 4T1 cells xenografted in BALB/c mouse assessed as reduction in size of lung tumor metastatic nodules at 10 mg/kg administered intratumorally and measured after 24 days by H and E staining based inverted optical microscopic method; format: functional, organism-based; summary of the method: as §4
[17] = Toxicity in BALB/c mouse xenografted with mouse 4T1 cells assessed as change in body weight at 10 mg/kg administered intratumorally and measured after 24 days; format: organism-based; conditions: in vivo, other, 576 h; summary of the method: as §2
4T1 [18] = test: Induction of apoptosis in mouse 4T1 cells at 0.4 mM incubated for 24 hrs by PI staining based inverted microscopic method; format: functional, cell-based; summary of the method: as §5
4T1 [19] = test: Inhibition of cell migration in mouse 4T1 cells assessed as wound closure rate at 0.2 mM measured up to 36 hrs by inverted optical microscopic method based wound healing assay (reference value: 82%); format: functional; set-up: scale not given: the % may be the effect or the level left
4T1 [20] = test: Induction of apoptosis in mouse 4T1 cells assessed as early apoptotic cells at 0.4 mM incubated for 24 hrs by Annexin V-FITC/PI based FACS analysis (reference value: 0.76%); format: functional
4T1 [21] = test: Inhibition of metastasis in mouse 4T1 cells assessed as formation of pseudopods at 0.2 mM incubated for 24 hrs by SEM analysis; format: functional, cell-based
Summary of the method: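 4T1 cells treated 24 h, then imaged by scanning electron microscopy for pseudopod formation. Dendrimers were tested at 0.2 mM and the reference at 10–5 mM.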

4T1 [22] = test: Induction of cell cycle arrest in mouse 4T1 cells assessed as accumulation at G0/G1 phase at 0.4 mM incubated for 24 hrs by PI staining based flow cytometric analysis (reference value: 37.78%); format: functional
4T1 [23] = test: Induction of cell cycle arrest in mouse 4T1 cells assessed as accumulation at G2/M phase at 0.4 mM incubated for 24 hrs by PI staining based flow cytometric analysis (reference value: 19.82%); format: functional
4T1 [24] = test: Antitumour activity against mouse 4T1 cells xenografted in BALB/c mouse assessed as increase in cytotoxic tumor cell death at 10 mg/kg administered intratumorally and measured after 24 days by H and E staining based inverted optical microscopic method; format: functional, organism-based; summary of the method: as §1
4T1 [25] = test: Antiproliferative activity against mouse 4T1 cells assessed as cell death at 0.2 mM incubated for 24 hrs by MTT assay relative to control; format: functional
Summary of the method: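 Mouse 4T1 breast cancer cells exposed for 24 h (doses include 0.1 and 0.2 mM), then read by MTT for viability or cell death. Mean ± SD, n = 6.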

[26] = Toxicity in BALB/c mouse xenografted with mouse 4T1 cells assessed as change in blood urea nitrogen level at 10 mg/kg administered intratumorally and measured after 24 days; format: organism-based; conditions: in vivo, other, 576 h
4T1 [27] = test: Potency index, ratio of test compound effect to YSL effect for inhibition of cell migration in mouse 4T1 cells; format: functional
[28] = Toxicity in BALB/c mouse xenografted with mouse 4T1 cells assessed as induction of morphological lesions in heart at 10 mg/kg administered intratumorally and measured after 24 days by H and E staining based inverted optical microscopic method; format: organism-based; conditions: in vivo, other, 576 h

SMILES: COC(=O)[C@H](CCCCNC(=O)[C@H](CCCCNC(=O)[C@H](CCCCNC(=O)[C@H](CC(C)C)NC(=O)[C@H](CO)NC(=O)[C@@H](N)Cc1ccc(O)cc1)NC(=O)[C@H](CC(C)C)NC(=O)[C@H](CO)NC(=O)[C@@H](N)Cc1ccc(O)cc1)NC(=O)[C@H](CCCCNC(=O)[C@H](CC(C)C)NC(=O)[C@H](CO)NC(=O)[C@@H](N)Cc1ccc(O)cc1)NC(=O)[C@H](CC(C)C)NC(=O)[C@H](CO)NC(=O)[C@@H](N)Cc1ccc(O)cc1)NC(=O)[C@H](CCCCNC(=O)[C@H](CCCCNC(=O)[C@H](CC(C)C)NC(=O)[C@H](CO)NC(=O)[C@@H](N)Cc1ccc(O)cc1)NC(=O)[C@H](CC(C)C)NC(=O)[C@H](CO)NC(=O)[C@@H](N)Cc1ccc(O)cc1)NC(=O)[C@H](CCCCNC(=O)[C@H](CC(C)C)NC(=O)[C@H](CO)NC(=O)[C@@H](N)Cc1ccc(O)cc1)NC(=O)[C@H](CC(C)C)NC(=O)[C@H](CO)NC(=O)[C@@H](N)Cc1ccc(O)cc1
- Activity (4T1 [1]): Active
- Activity (4T1 [2]): Active
- Activity (4T1 [3]): Active
- Activity (4T1 [4]): Active
- Activity (4T1 [5]): 10%
- inhibition (4T1 [6]): Active
- Activity [7]: Non-Toxic
- remaining at 12 h [8]: > 80%
- Activity [9]: Non-Toxic
- Activity (4T1 [10]): Active
- Activity [11]: Non-Toxic
- Activity (4T1 [12]): Dose-dependent effect
- Activity [13]: Non-Toxic
- Activity (4T1 [14]): inactive
- inhibition (4T1 [15]): Active
- Activity (4T1 [16]): Active
- Activity [17]: Non-Toxic
- Activity (4T1 [18]): Active
- Activity (4T1 [19]): 30%
- Activity (4T1 [20]): 3.95%
- inhibition (4T1 [21]): inactive
- Activity (4T1 [22]): 44.44%
- Activity (4T1 [23]): 7.08%
- Activity (4T1 [24]): Active
- Activity (4T1 [25]): 20%
- Activity [26]: Non-Toxic
- Ratio (4T1 [27]): 4.5
- Activity [28]: Non-Toxic
